Experimental data taken from ChEMBL document CHEMBL4002578, “α-Glucosidase Inhibitors from the Marine-Derived Fungus Aspergillus flavipes HN4-13” (J Nat Prod, 2016).
Where a name gives a salt, the structure may show the parent alone.

Experiments:
HepG2 = assay: Cytotoxicity against human HepG2 cells assessed as growth inhibition at 10 uM measured after 72 hrs by CCK-8 assay relative to control; type: functional; conditions: HepG2, 72 h, read-out: GI
K562 = assay: Cytotoxicity against human K562 cells assessed as growth inhibition at 10 uM measured after 72 hrs by CCK-8 assay relative to control; type: functional; conditions: K562, 72 h, read-out: GI
[1] = Cytotoxicity against human Caco2 cells measured after 72 hrs by MTT assay; type: cell-based; conditions: Caco-2 cells
Method in brief: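 Caco-2 viability was measured by MTT, and the median cytotoxic concentration (CC50) was derived.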

[2] = Non-competitive inhibition of human alpha-glucosidase expressed in Saccharomyces cerevisiae using varying levels of p-nitophenyl-alpha-glucopyranoside as substrate pretreated with substrate for 15 mins followed by enzyme addition measured after 15 mins by Lineweaver-burk plot analysis
Jurkat = assay: Cytotoxicity against human Jurkat cells assessed as growth inhibition at 10 uM measured after 72 hrs by CCK-8 assay relative to control; type: functional; conditions: read-out: GI
[3] = Competitive inhibition of human alpha-glucosidase expressed in Saccharomyces cerevisiae using varying levels of p-nitophenyl-alpha-glucopyranoside as substrate pretreated with substrate for 15 mins followed by enzyme addition measured after 15 mins by Lineweaver-burk plot analysis
[4] = Inhibition of human alpha-glucosidase expressed in Saccharomyces cerevisiae using p-nitophenyl-alpha-glucopyranoside as substrate pretreated with substrate for 15 mins followed by enzyme addition measured after 15 mins
Method in brief: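 Enzyme from a recombinant gene expressed in Saccharomyces cerevisiae, diluted to 0.2 U/mL in 0.01 M PBS. Compound, at three concentrations in sodium phosphate buffer pH 6.8, was mixed with 2.5 mM pNPG stock and held 15 min at 37 °C. Enzyme was then added for a further 15 min at 37 °C, and absorbance was read at 405 nm. The no-enzyme blank was subtracted, and IC50 was taken as the concentration giving 50% inhibition.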

MCF7 = assay: Cytotoxicity against human MCF7 cells assessed as growth inhibition at 10 uM measured after 72 hrs by CCK-8 assay relative to control; type: functional; conditions: MCF7, 72 h, read-out: GI
[5] = Selectivity index, ratio of CC50 for human Caco2 cells to IC50 for human alpha-glucosidase expressed in Saccharomyces cerevisiae
Method in brief: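 SI was calculated as Caco-2 CC50 (MTT) divided by the α-glucosidase IC50 from the pNPG assay.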

A549 = assay: Cytotoxicity against human A549 cells assessed as growth inhibition at 10 uM measured after 72 hrs by CCK-8 assay relative to control; type: functional; conditions: A549, 72 h, read-out: GI

SMILES	inhibition of growth at 10 µM (HepG2) [%]	inhibition of growth at 10 µM (K562) [%]	CC50 at 72 h [1] [µM]	Ki [2] [µM]	inhibition of growth at 10 µM (Jurkat) [%]	Ki [3] [µM]	IC50 [4] [µM]	inhibition of growth at 10 µM (MCF7) [%]	Ratio CC50/IC50 [5]	inhibition of growth at 10 µM (A549) [%]
Cc1c(O)c(O)c(O)c(C=O)c1-c1cc2c(C=O)c(C)c(O)c(O)c2o1	< 34	< 34	> 800	7.2	< 34	2.5	33	< 34	>24	< 34
COc1cc(/C=C2\OC(=O)C(c3ccc(O)cc3)=C2O)ccc1O	< 34	< 34			< 34		120 to 1300	< 34		< 34
COC(=O)c1cc(O)cc(OC)c1Oc1cc(C)c(Cl)c(O)c1C(=O)O	< 34	< 34			< 34		120 to 1300	< 34		< 34
COc1cc(O)cc(C(=O)O)c1Oc1cc(C)cc(O)c1C(=O)O	< 34	< 34	> 800	0.6	< 34	1.4	9.9	< 34	>81	< 34
COC(=O)[C@]1(Cc2ccc3c(c2)CCC(C)(C)O3)OC(=O)C(O)=C1c1ccc(O)cc1	< 34	< 34	> 800	2.1	< 34		37	< 34	>22	< 34
COC(=O)c1cc(O)cc(OC)c1C(=O)c1c(O)cc(C)c(Cl)c1O	< 34	< 34			< 34		120 to 1300	< 34		< 34
COC(=O)[C@@]1(O)OC(=O)C(Cc2ccc3c(c2)CCC(C)(C)O3)=C1c1ccc(O)cc1	< 34	< 34	278	14	< 34	3.4	57	< 34	4.8	< 34
CC1(C)CCc2cc(CC3=C(c4ccc(O)cc4)[C@@](O)(C(=O)O)OC3=O)ccc2O1	< 34	< 34	> 800	4.7	< 34	9.2	95	< 34	>8.5	< 34
CC1(C)CCc2cc(CC3OC(=O)C(O)=C3c3ccc(O)cc3)ccc2O1 (configuration not stated)	< 34	< 34	> 800	0.43	< 34		34	< 34	>24	< 34
CCOC(=O)[C@@]1(O)OC(=O)C(Cc2ccc3c(c2)CCC(C)(C)O3)=C1c1ccc(O)cc1	< 34	< 34	519	19	< 34	2.5	44	< 34	12	< 34
C[C@H]1O[C@H](O[C@H]2[C@H](O)[C@@H](O)[C@@H](O[C@H]3[C@H](O)[C@@H](O)C(O)O[C@@H]3CO)O[C@@H]2CO)[C@H](O)[C@@H](O)[C@@H]1N[C@H]1C=C(CO)[C@@H](O)[C@H](O)[C@H]1O (some centres not stated) [ACARBOSE]							101			
COC(=O)c1cc(O)cc(OC)c1Oc1cc(C)cc(O)c1C(=O)O [ASTERRIC ACID]	< 34	< 34			< 34			< 34		< 34
COC(=O)c1cc(O)cc(OC)c1C(=O)c1c(O)c(Cl)c(C)c(Cl)c1O [DIHYDROGEODIN]	< 34	< 34			< 34		120 to 1300	< 34		< 34
COc1cccc2c1C(=O)c1c(O)c3c(c(O)c1C2=O)C[C@@](O)(C(=O)CO)C[C@@H]3O[C@H]1C[C@H](N)[C@H](O)[C@H](C)O1 [DOXORUBICIN HYDROCHLORIDE]	< 34	< 34			< 34			< 34		< 34
OC[C@H]1NC[C@H](O)[C@@H](O)[C@@H]1O [DUVOGLUSTAT]							79			
Cc1cc(O)c2c(c1)C(=O)c1cc(O)cc(O)c1C2=O [EMODIN]	< 34	< 34	> 800	0.79	< 34		19	< 34	>43	< 34
COC(=O)c1cc(O)cc(OC)c1Oc1c(Cl)c(C)c(Cl)c(O)c1C(=O)O [GEODIN HYDRATE]	< 34	< 34	> 800	5.5	< 34	6.3	55	< 34	>15	< 34
COC(=O)c1cc(O)cc(OC)c1Oc1c(Cl)c(C)c(Cl)c(O)c1C(=O)OC [METYL DICHLOROASTERRATE]	< 34	< 34	> 800	2.8	< 34		90	< 34	>8.9	< 34
